Measured values collected from several papers.
Each line is one published result; the experiments were not run side by side.
Target: 5-hydroxytryptamine receptor 1A (HTR1A, Homo sapiens, UniProt P08908)
One construct used (P08908 1-422): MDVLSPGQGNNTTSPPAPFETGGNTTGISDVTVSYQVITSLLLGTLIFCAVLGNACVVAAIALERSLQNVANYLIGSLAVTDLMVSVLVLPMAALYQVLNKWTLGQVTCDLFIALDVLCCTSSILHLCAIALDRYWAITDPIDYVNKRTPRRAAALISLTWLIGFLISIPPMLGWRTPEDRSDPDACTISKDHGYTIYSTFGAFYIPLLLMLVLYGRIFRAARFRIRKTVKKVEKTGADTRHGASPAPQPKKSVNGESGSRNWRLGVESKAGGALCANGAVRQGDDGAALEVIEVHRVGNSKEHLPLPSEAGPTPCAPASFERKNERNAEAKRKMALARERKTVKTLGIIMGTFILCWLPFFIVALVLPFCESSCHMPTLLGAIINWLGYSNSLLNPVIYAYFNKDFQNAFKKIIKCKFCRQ

COc1cc2c3c(c1OC)-c1cc4c(cc1CC3N(C)CC2c1ccccc1)OCO4 (stereo not shown) — inhibition (ligand displacement; radioligand; 10 µM): < 50%
CN([C@@H]1CCc2c(CC(=O)O)c3ccccc3n2C1)S(=O)(=O)c1ccc(F)cc1 — inhibition (ligand displacement; radioligand; 10 µM): 15.5%
Oc1cccc(Nc2nc(-c3ccc(F)cc3F)cs2)c1 — inhibition (ligand displacement; radioligand; 10 µM): 31.5%
CCN(CC)c1ccc(C2Nc3ccc(C(=O)c4ccccc4)cc3NC3=C2C(=O)CC(C)(C)C3)cc1 (stereo not shown) — inhibition (ligand displacement; radioligand; 10 µM): 22%
COc1cc(NC(C)=O)c(Cl)cc1C(=O)Nc1nccs1 — inhibition (ligand displacement; radioligand; 10 µM): 23.8%
CCN(Cc1ccccc1C(F)(F)F)C(=O)C1CCN(S(=O)(=O)c2ccc3[nH]ncc3c2)CC1 — inhibition (ligand displacement; radioligand; 10 µM): 0%
CCCNc1nc2ccccc2n1Cc1ccc(Cl)cc1 — inhibition (ligand displacement; 10 µM): 0.33%
CC1=C(C#N)C(c2ccc3c(c2)c(NC(=O)c2ccccc2C)nn3C)C(C#N)=C(C)N1 — inhibition (ligand displacement; radioligand; 10 µM): 8.55%
O=C(CCCN1CCCN(c2ccc(Cl)cc2)CC1)c1ccc(F)cc1 — Emax (cAMP; agonist; luciferase): 4.4%
COc1ccc(-n2nc(OCCCN3CCCCC3)ccc2=O)cc1 — inhibition (ligand displacement; 1 µM): 18.5%
O=C(Nc1ccc(S(=O)(=O)N2CCC(Cl)CC2)cc1)c1ccc([N+](=O)[O-])o1 — inhibition (ligand displacement; radioligand; 10 µM): 4%
c1ccc(N2CCN(Cc3nc4ccccc4[nH]3)CC2)nc1 — inhibition (ligand displacement; radioligand; 10 µM): 37.9%
CN1CCN(CCCOc2ccc(=O)n(-c3ccc(Cl)c(Cl)c3)n2)CC1 — inhibition (ligand displacement; 1 µM): 20.6%
O=C1N=C(N2CCCCN2)S/C1=C\c1ccc(F)cc1O — inhibition (ligand displacement; radioligand; 10 µM): 20%
N#Cc1cc(Cn2c(N3CCCC3)nc3ccccc32)ccc1F — inhibition (ligand displacement; 10 µM): -8.04%
CCCCCCOc1c(OC)cc2c3c1-c1cc4c(cc1CC3N(C)CC2c1ccccc1)OCO4 (stereo not shown) — inhibition (ligand displacement; radioligand; 10 µM): -13.5%
